Data on one compound can be found in ChEMBL document CHEMBL4390675, “Dopamine D4 Receptor-Selective Compounds Reveal Structure-Activity Relationships that Engender Agonist Efficacy” (J Med Chem, 2019).

In assay [1] the target is T1, D(2) dopamine receptor (Homo sapiens, UniProt P14416). Briefly: Agonist activity at human D2L receptor expressed in CHOK1 cells assessed as inhibition of forskolin-induced cAMP accumulation measured after 30 mins by Eu-cAMP tracer based TR-FRET assay relative to dopamine. The class given is cell-based. As to conditions: 0.5 h.
T1 sequence (P14416 whole entry, canonical isoform): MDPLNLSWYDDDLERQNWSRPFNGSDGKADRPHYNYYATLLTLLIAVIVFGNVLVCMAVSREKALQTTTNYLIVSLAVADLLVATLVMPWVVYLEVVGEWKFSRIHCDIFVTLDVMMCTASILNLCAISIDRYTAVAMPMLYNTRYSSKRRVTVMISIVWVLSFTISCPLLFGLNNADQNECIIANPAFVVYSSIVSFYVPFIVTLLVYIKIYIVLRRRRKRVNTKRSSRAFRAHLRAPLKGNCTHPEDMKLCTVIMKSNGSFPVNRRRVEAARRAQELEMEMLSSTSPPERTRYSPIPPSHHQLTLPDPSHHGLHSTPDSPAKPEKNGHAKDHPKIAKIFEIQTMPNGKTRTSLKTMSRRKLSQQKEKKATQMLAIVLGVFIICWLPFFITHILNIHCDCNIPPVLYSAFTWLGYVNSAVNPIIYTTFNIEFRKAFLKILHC
Assay [2] concerns the target T2, D(3) dopamine receptor (Homo sapiens, UniProt P35462). Briefly: Antagonist activity at human D3 receptor expressed in CHOK1 cells assessed as inhibition of dopamine-induced beta-arrestin recruitment measured after 90 mins by luminescence assay relative to control. The class given is cell-based. The method in brief: (§1)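 Antagonist-mode PathHunter β-arrestin assay in CHO-K1 cells stably expressing human D2R long isoform or D3R, seeded overnight. Compound dilutions in PBS with 0.2 μM metabisulfite were co-incubated with an EC80 dopamine concentration for 90 min at 37 °C. Detection reagent was added for 45–60 min at room temperature, then luminescence was read. Values are % of dopamine EC80 response, from nonlinear regression of triplicate runs, n = 3–4.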
A general note: Activated receptors often draw arrestin, which recruitment assays turn into a signal.

For assay [3], the target named is D(1B) dopamine receptor (Homo sapiens) (UniProt P21918). The assay is described as follows: Agonist activity at D5 receptor (unknown origin) stably expressed in CHOK1 cells assessed as induction of beta-arrestin recruitment measured after 90 mins by luminescence assay. The assay is classed as cell-based.
D(1B) dopamine receptor (Homo sapiens), sequence (P21918 whole entry): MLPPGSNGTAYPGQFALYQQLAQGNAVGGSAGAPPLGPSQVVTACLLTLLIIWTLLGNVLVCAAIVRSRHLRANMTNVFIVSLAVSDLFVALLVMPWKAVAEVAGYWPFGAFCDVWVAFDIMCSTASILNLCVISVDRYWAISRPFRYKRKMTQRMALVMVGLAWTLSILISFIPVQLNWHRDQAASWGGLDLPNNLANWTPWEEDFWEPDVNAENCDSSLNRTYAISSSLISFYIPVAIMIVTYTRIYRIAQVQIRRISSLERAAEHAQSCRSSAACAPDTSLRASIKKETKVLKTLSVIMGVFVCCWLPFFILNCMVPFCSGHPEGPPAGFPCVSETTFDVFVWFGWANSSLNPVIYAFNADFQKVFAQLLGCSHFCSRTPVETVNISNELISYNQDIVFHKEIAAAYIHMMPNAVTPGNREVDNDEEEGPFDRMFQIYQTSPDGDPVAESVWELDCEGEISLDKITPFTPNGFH
In assay [4] the target is T3, D(4) dopamine receptor (Homo sapiens, UniProt P21917).
T3 sequence (P21917 whole entry): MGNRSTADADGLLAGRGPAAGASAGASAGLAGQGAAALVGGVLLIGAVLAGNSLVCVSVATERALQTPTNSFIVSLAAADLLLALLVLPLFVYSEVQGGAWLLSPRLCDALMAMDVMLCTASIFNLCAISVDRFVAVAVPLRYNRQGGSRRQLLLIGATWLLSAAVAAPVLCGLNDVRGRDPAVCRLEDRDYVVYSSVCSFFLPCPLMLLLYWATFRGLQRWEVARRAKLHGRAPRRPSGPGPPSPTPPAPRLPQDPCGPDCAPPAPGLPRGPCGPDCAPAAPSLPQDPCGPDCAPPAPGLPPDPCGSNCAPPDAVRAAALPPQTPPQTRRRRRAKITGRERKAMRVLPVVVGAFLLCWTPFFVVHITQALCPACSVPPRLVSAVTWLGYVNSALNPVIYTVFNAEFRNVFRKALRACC
The assay is described as follows: Agonist activity at human D4 receptor expressed in CHOK1 cells assessed as induction of beta-arrestin recruitment measured after 90 mins by luminescence assay. The class given is cell-based. As to conditions: read-out: EC50. The method in brief: (§2)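 PathHunter enzyme-complementation assay in CHO-K1 cells stably expressing human D2R long isoform, D3R or D4R, seeded overnight in Ham's F12/10% FBS. Compounds were diluted in PBS with 0.2 μM sodium metabisulfite and applied at multiple concentrations for 90 min at 37 °C. Detection reagent was added for 45–60 min at room temperature, then luminescence was read. Values are % of maximal dopamine response, from nonlinear regression of triplicate runs, mean ± SEM, n = 3–4.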

Assay [5] has as its target T2, D(3) dopamine receptor. Briefly: Agonist activity at human D3 receptor expressed in CHOK1 cells assessed as induction of beta-arrestin recruitment measured after 90 mins by luminescence assay relative to control. The assay is classed as cell-based. A digest of the protocol:
as §2

Assay [6] concerns the target T4, D(4) dopamine receptor (Homo sapiens) (UniProt P21917).
T4 sequence (whole entry): T3 sequence (P21917 whole entry)
Briefly: Agonist activity at human D4 receptor expressed in CHOK1 cells assessed as inhibition of forskolin-induced cAMP accumulation measured after 30 mins by Eu-cAMP tracer based TR-FRET assay relative to dopamine. The class given is functional, cell-based. The method in brief:
(§3)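 LANCE Ultra TR-FRET cAMP assay in CHO-K1 cells stably expressing human D2R long isoform or D4R. Cells were plated in HBSS/5 mM HEPES/0.2 μM metabisulfite, then immediately given compound plus forskolin (10 μM final) for 30 min at room temperature. Eu-cAMP tracer and ULight-anti-cAMP were added for 2 h in the dark. Values are % of maximal dopamine signal, nonlinear regression of triplicate runs, n = 3–4.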

In assay [7] the target is T3, D(4) dopamine receptor. The assay is described as follows: Antagonist activity at human D4 receptor expressed in CHOK1 cells assessed as inhibition of dopamine-induced beta-arrestin recruitment measured after 90 mins by luminescence assay. The class given is cell-based. The note with it: read-out: IC50.
Assay [8] concerns the target T2, D(3) dopamine receptor. The assay is described as follows: Agonist activity at human D3 receptor expressed in CHOK1 cells assessed as induction of beta-arrestin recruitment measured after 90 mins by luminescence assay. The assay is classed as cell-based. The note with it: read-out: EC50. The method in brief: as §2
Assay [9] deals with T4, D(4) dopamine receptor (Homo sapiens). The assay is described as follows: Agonist activity at human D4 receptor expressed in CHOK1 cells assessed as induction of beta-arrestin recruitment measured after 90 mins by luminescence assay relative to control. The class given is cell-based. A digest of the protocol: as §2
For assay [10], the target named is T3, D(4) dopamine receptor. The assay is described as follows: Antagonist activity at human D4 receptor expressed in CHOK1 cells assessed as suppression of dopamine-induced inhibition of forskolin-stimulated cAMP accumulation measured after 30 mins by Eu-cAMP tracer based TR-FRET assay. The assay is classed as functional, cell-based. On the technique in general: Cyclic AMP is a second messenger, typically raised through Gs and lowered through Gi signalling.

In assay [11] the target is T3, D(4) dopamine receptor. Briefly: Displacement of [3H](R)-(+)-7-OH-DPAT from human D4.4 receptor expressed in HEK293 cell membranes measured after 90 mins by scintillation counting method. A digest of the protocol: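 HEK293 cells stably expressing human D4.4R; membranes used fresh in 50 mM Tris, 10 mM MgCl2, 1 mM EDTA, pH 7.4. 60 μg protein/well with 3 nM [3H]-(R)-(+)-7-OH-DPAT (final), half-log dilutions in 30% DMSO, in triplicate. 90 min at room temperature, then GF/B filtration. Nonspecific binding with 10 μM (+)-butaclamol.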

Assay [12] concerns the target D(1A) dopamine receptor (Homo sapiens) (UniProt P21728). The assay is described as follows: Antagonist activity at D1 receptor (unknown origin) stably expressed in CHOK1 cells assessed as inhibition of dopamine-induced beta-arrestin recruitment measured after 90 mins by luminescence assay. The class given is cell-based.
The target of assay [13] is T1, D(2) dopamine receptor. The assay is described as follows: Agonist activity at human D2L receptor expressed in CHOK1 cells assessed as induction of beta-arrestin recruitment measured after 90 mins by luminescence assay relative to control. The assay is classed as cell-based. The method in brief:
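PathHunter enzyme-complementation assay in CHO-K1 cells stably expressing human D2R long isoform, seeded 2625 cells/well and incubated overnight. Compounds diluted in PBS with 0.2 μM sodium metabisulfite, tested at multiple concentrations, 90 min at 37 °C. Detection reagent then 45–60 min at room temperature, luminescence read. Normalized to maximal dopamine response. Nonlinear regression of triplicate runs, n = 3–4.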

Assay [14] concerns the target T4, D(4) dopamine receptor (Homo sapiens). Briefly: Antagonist activity at human D4 receptor expressed in CHOK1 cells assessed as suppression of dopamine-induced inhibition of forskolin-stimulated cAMP accumulation measured after 30 mins by Eu-cAMP tracer based TR-FRET assay relative to dopamine. The assay is classed as functional, cell-based. Also noted: concentration or dose not given beside the values.

Assay [15] has as its target T3, D(4) dopamine receptor. The assay is described as follows: Displacement of [3H]N-methylspiperone from human D4.4 receptor expressed in HEK293 cell membranes measured after 60 mins by scintillation counting method. The method in brief: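 Frozen HEK293 membranes stably expressing human D4.4R (30 μg/well) in EBSS-bicarbonate buffer, pH 7.4, were incubated with 0.4 nM [3H]N-methylspiperone and half-log compound dilutions (30% DMSO vehicle) for 60 min at room temperature. Nonspecific binding was defined by 10 μM (+)-butaclamol. Samples were filtered on GF/B filters and counted by scintillation.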
(In general: In a radioligand displacement assay an active substance lowers the binding of a labelled ligand.)

Assay [16] deals with T2, D(3) dopamine receptor. Briefly: Displacement of [3H]N-methylspiperone from human D3 receptor expressed in HEK293 cell membranes measured after 60 mins by scintillation counting method. A digest of the protocol: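 HEK293 cells stably expressing human D3R; membranes in EBSS buffer pH 7.4, stored at −80 °C. 20 μg protein/well with 0.4 nM [3H]N-methylspiperone (final), half-log dilutions in 30% DMSO, in triplicate. 60 min at room temperature, then GF/B filtration. Nonspecific binding with 10 μM (+)-butaclamol.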

Assay [17] has as its target T2, D(3) dopamine receptor. The assay is described as follows: Antagonist activity at human D3 receptor expressed in CHOK1 cells assessed as inhibition of dopamine-induced beta-arrestin recruitment measured after 90 mins by luminescence assay. The class given is cell-based. The note with it: read-out: IC50. The method in brief:
as §1

Assay [18] deals with T2, D(3) dopamine receptor. Briefly: Displacement of [3H](R)-(+)-7-OH-DPAT from human D3 receptor expressed in HEK293 cell membranes measured after 90 mins by scintillation counting method. The method in brief:
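Fresh HEK293 hD3R membranes (40 μg/well) in 50 mM Tris, 10 mM MgCl2, 1 mM EDTA, pH 7.4 were incubated with 0.5 nM [3H]-(R)-(+)-7-OH-DPAT and half-log compound dilutions in 30% DMSO for 90 min at room temperature. Nonspecific binding was defined with 10 μM (+)-butaclamol. Samples were filtered on PEI-soaked GF/B filters and counted by scintillation.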

The target in assay [19] is D(1A) dopamine receptor (Homo sapiens) (UniProt P21728). The assay is described as follows: Agonist activity at D1 receptor (unknown origin) stably expressed in CHOK1 cells assessed as induction of beta-arrestin recruitment measured after 90 mins by luminescence assay. The class given is cell-based.
D(1A) dopamine receptor (Homo sapiens), sequence (P21728 whole entry): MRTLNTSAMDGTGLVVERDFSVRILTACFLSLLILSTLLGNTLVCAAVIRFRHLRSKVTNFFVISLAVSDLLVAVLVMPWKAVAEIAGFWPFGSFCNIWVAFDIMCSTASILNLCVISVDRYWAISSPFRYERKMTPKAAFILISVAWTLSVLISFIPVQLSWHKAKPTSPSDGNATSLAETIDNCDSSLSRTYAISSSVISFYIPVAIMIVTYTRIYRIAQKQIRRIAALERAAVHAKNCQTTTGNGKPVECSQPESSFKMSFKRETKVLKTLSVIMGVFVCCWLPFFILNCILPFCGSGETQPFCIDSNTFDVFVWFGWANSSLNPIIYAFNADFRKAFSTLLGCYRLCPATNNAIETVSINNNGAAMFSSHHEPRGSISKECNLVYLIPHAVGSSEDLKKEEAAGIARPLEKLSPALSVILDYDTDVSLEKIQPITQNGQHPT
Assay [20] has as its target T4, D(4) dopamine receptor (Homo sapiens). The assay is described as follows: Antagonist activity at human D4 receptor expressed in CHOK1 cells assessed as inhibition of dopamine-induced beta-arrestin recruitment measured after 90 mins by luminescence assay relative to control. Also noted: concentration or dose not given beside the values. The assay is classed as cell-based.

Assay [21] addresses T3, D(4) dopamine receptor. The assay is described as follows: Agonist activity at human D4 receptor expressed in CHOK1 cells assessed as inhibition of forskolin-induced cAMP accumulation measured after 30 mins by Eu-cAMP tracer based TR-FRET assay. The assay is classed as functional, cell-based. As to conditions: read-out: EC50. The method in brief:
as §3

The target of assay [22] is D(1B) dopamine receptor (Homo sapiens) (UniProt P21918). The assay is described as follows: Antagonist activity at D5 receptor (unknown origin) stably expressed in CHOK1 cells assessed as inhibition of dopamine-induced beta-arrestin recruitment measured after 90 mins by luminescence assay. The class given is cell-based.

Active and inactive are the calls of the source. No cut-off for these calls is given here.

T2 sequence (P35462 whole entry, canonical isoform): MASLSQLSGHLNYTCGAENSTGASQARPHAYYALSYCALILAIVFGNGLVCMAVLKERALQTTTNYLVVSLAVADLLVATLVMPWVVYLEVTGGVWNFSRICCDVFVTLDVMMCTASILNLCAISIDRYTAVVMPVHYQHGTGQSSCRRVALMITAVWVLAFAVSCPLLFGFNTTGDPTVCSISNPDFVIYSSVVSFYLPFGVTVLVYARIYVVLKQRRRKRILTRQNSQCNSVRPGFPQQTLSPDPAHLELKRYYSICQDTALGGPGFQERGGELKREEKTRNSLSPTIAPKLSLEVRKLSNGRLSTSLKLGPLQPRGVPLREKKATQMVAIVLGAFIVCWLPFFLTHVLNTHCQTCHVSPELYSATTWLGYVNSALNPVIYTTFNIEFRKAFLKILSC

For orientation: Emax means the size of the effect at its maximum, as opposed to the concentration needed. As usually defined, the inhibition is the percentage by which the read-out fell short of the control. For orientation: EC50 means the concentration giving half of the maximal effect. Usually IC50 stands for the concentration at which inhibition is half-maximal. What is called Ki is the equilibrium dissociation constant of an inhibitor or competing ligand from its target. In the case of `Cc1cccc(NC(=O)CN2CCN(c3ncccn3)CC2)c1`, the Emax was 54.4% in [1]; 58.4% in assay [5]; 64.6% in [6]; 24.7% in [9]; 39.6% in assay [13]. Besides, the inhibition entry in assay [2], in [12] and in assay [22] was “inactive” throughout. Moreover, the outcome in assay [3] and in [19] was inactive. Also, the results for the EC50 in assay [4], in assay [8] and in assay [21] were 278 nM, 5580 nM and 3.4 nM, respectively. The IC50 in [7] was 197 nM; in assay [10] it was 463 nM; in assay [17] it was > 100000 nM. The inhibition constant Ki is 5.66 nM in assay [11], 318 nM in [15], > 10000 nM in [16] and 5990 nM in assay [18]. Also, the inhibition in [14] stood at 45%; in [20], 80.6%.
